Data as given in ChEMBL document CHEMBL1150432 (J Med Chem, 2008).
The source made the active and inactive calls. No cut-off for these calls is given here.

Assays:
[1] = Displacement of [3H]5-hydroxytryptamine from rhesus monkey cloned 5HT1F receptor expressed in African green monkey COS7 cells by liquid scintillation counting; assay type: cell-based, Macaca mulatta; conditions: cos-7
Procedure, shortened: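 Rhesus monkey 5-HT1F cloned by PCR into pcDNA3.1 and transiently transfected into COS-7 cells. Membranes prepared by homogenization in 50 mM Tris-HCl, 5 mM EDTA, pH 7.4. Filtered over GF/B and counted by liquid scintillation. Ki calculated via Cheng-Prusoff. Mean of more than two runs in duplicate or triplicate.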

[2] = target: 5-hydroxytryptamine receptor 1D (Homo sapiens, UniProt P28221); assay: Displacement of [3H]5-hydroxytryptamine from human cloned 5HT1D receptor expressed in CHOK1 cells by liquid scintillation counting; assay type: cell-based, CHO-K1
5-hydroxytryptamine receptor 1D, sequence (P28221 whole entry): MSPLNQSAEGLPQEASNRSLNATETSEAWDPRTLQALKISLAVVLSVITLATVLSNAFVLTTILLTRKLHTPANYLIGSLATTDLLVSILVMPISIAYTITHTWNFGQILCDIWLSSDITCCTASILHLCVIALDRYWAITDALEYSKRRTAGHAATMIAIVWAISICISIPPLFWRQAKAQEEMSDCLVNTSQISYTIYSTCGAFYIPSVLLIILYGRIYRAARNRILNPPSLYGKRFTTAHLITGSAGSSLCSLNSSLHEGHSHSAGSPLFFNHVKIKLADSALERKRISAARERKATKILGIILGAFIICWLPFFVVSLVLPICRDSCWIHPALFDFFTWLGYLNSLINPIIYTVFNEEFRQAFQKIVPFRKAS
Procedure, shortened: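 Membranes from CHO-K1 cells expressing cloned human 5-HT1D were purchased. Stopped by filtration over GF/B filters and counted by liquid scintillation. Ki derived from IC50 by Cheng-Prusoff. Each value is the mean of more than two runs done in duplicate or triplicate.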

[3] = target: 5-hydroxytryptamine receptor 1B (Homo sapiens, UniProt P28222); assay: Displacement of [3H]5-hydroxytryptamine from human cloned 5HT1B receptor expressed in CHOK1 cells by liquid scintillation counting; assay type: cell-based, CHO-K1
5-hydroxytryptamine receptor 1B, sequence (P28222 whole entry): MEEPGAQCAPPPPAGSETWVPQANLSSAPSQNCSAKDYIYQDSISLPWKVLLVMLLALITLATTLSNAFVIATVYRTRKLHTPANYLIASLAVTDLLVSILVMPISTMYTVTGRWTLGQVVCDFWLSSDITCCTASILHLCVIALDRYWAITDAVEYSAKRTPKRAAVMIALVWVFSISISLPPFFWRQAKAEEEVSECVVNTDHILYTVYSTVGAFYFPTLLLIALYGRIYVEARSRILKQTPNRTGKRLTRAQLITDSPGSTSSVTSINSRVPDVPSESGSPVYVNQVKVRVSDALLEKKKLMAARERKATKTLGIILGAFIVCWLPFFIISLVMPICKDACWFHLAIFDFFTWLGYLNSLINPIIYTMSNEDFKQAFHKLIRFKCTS

[4] = target: 5-hydroxytryptamine receptor 1B (Oryctolagus cuniculus) (UniProt P49144); assay: Agonist activity at rabbit 5HT1B receptor assessed as induction of saphenous vein contraction at 30 uM after 5 mins; assay type: functional, tissue-based
5-hydroxytryptamine receptor 1B (Oryctolagus cuniculus), sequence (P49144 whole entry): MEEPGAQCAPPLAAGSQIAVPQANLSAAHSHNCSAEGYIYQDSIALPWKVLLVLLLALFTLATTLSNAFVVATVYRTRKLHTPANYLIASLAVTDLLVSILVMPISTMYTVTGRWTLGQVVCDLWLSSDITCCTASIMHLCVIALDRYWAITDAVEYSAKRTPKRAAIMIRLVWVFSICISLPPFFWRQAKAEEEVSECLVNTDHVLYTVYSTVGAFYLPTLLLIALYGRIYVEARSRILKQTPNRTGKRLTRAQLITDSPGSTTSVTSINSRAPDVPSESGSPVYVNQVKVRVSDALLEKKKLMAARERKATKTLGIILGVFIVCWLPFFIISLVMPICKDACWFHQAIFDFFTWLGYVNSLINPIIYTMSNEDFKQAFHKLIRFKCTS

[5] = target: 5-hydroxytryptamine receptor 1B (Oryctolagus cuniculus) (UniProt P49144); assay: Antagonist activity at rabbit 5HT1B receptor assessed as inhibition of sumatriptan-induced saphenous vein contraction at 30 uM; assay type: functional, tissue-based; set-up: scale not given: the % may be the effect or the level left
[6] = Displacement of [3H]5-hydroxytryptamine from human cloned 5HT1D receptor expressed in CHOK1 cells by liquid scintillation counting; conditions: cho-k1
[7] = target: T1, 5-hydroxytryptamine receptor 1A (Homo sapiens, UniProt P08908); assay: Binding affinity to 5HT1A receptor
T1 sequence (P08908 whole entry): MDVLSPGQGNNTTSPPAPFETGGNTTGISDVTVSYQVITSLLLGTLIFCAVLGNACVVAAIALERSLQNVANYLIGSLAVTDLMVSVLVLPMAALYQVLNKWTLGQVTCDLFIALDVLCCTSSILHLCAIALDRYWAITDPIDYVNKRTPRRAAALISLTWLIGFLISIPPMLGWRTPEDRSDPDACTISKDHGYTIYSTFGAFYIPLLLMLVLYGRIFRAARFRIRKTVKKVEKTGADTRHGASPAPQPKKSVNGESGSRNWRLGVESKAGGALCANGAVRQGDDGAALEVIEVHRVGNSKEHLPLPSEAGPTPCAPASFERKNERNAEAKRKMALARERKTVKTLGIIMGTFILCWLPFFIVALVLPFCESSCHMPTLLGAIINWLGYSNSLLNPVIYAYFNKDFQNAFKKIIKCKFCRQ

[8] = target: Beta-2 adrenergic receptor (Homo sapiens, UniProt P07550); assay: Binding affinity to human adrenergic beta2 receptor
Beta-2 adrenergic receptor, sequence (P07550 whole entry): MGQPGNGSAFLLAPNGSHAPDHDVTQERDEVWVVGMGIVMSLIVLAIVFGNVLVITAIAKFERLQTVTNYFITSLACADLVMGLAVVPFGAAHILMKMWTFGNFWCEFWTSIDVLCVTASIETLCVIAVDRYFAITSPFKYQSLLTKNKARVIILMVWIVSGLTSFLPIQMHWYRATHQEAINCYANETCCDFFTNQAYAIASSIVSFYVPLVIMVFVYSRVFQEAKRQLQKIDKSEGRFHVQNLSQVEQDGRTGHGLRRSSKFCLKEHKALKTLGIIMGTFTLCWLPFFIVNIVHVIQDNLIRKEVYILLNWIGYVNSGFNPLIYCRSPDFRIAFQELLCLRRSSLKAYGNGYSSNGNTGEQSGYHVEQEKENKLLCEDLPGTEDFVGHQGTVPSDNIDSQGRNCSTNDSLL

D(2) dopamine receptor = D(2) dopamine receptor (Homo sapiens, UniProt P14416); assay: Binding affinity to human dopamine D2 receptor
D(2) dopamine receptor, sequence (P14416 whole entry): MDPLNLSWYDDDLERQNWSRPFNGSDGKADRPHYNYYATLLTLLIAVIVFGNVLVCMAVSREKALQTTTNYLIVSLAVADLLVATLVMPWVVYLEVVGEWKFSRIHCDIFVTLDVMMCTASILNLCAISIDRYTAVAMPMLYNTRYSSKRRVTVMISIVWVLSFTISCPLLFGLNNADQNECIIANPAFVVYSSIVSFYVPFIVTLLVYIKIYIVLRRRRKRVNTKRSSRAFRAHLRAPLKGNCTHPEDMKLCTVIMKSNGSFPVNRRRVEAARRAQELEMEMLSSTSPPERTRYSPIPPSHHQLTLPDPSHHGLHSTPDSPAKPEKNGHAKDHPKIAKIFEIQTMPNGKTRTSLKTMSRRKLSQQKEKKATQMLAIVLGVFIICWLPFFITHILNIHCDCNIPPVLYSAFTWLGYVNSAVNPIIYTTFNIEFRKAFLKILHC

[9] = target: T2, Muscarinic acetylcholine receptor M2 (Homo sapiens, UniProt P08172); assay: Binding affinity to human muscarinic M2 receptor
T2 sequence (P08172 whole entry): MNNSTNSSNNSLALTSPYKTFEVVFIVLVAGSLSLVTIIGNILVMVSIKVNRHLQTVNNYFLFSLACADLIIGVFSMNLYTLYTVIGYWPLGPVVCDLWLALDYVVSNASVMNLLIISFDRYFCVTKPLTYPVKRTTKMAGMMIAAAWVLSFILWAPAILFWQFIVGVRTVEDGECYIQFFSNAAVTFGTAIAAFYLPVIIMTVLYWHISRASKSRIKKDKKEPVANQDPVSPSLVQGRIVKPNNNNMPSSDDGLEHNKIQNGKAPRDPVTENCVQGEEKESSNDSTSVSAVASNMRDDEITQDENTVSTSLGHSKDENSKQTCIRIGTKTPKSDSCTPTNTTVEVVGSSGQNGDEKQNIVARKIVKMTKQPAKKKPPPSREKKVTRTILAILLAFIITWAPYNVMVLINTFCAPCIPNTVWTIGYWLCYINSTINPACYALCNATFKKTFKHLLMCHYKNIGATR

[10] = target: Muscarinic acetylcholine receptor M3 (Homo sapiens, UniProt P20309); assay: Binding affinity to human muscarinic M3 receptor
Muscarinic acetylcholine receptor M3, sequence (P20309 whole entry): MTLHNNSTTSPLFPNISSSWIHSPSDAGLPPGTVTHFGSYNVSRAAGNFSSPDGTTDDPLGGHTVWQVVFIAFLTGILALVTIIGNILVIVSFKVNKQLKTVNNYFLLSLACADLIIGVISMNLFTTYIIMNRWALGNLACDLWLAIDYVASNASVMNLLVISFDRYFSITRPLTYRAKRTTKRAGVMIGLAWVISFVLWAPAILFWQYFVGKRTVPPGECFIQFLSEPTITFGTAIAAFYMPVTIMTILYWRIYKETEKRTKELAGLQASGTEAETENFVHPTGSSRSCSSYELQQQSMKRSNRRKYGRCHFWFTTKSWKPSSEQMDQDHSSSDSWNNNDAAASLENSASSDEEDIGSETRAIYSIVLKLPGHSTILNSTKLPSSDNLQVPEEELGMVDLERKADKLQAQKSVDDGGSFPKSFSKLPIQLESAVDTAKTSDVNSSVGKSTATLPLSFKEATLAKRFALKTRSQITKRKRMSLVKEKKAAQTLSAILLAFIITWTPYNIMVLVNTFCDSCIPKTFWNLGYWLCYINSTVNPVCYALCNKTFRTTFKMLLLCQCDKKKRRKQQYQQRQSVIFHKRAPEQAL

| Ki [2] | Ki [3] | Structure (SMILES) | Ki [1] | further results |
| --- | --- | --- | --- | --- |
| > 1000 nM | > 1000 nM | O=C(O)CCCCCCCCCN1CCC(c2c[nH]c3ccc(NC(=O)c4ccc(F)cc4)cc23)CC1 | > 1000 nM |  |
| 1.7 nM | 0.5 nM | CN1CCC(c2c[nH]c3ccc(NC(=O)CCCCCCCCCCCCC(=O)Nc4ccc5[nH]cc(C6CCN(C)CC6)c5c4)cc23)CC1 | > 10000 nM | Activity [4]: 24%; Activity [5]: 58% |
| 0.9 nM | 1.3 nM | CN1CCC(c2c[nH]c3ccc(NC(=O)CCCCCCC(=O)Nc4ccc5[nH]cc(C6CCN(C)CC6)c5c4)cc23)CC1 | > 10000 nM |  |
| 3.9 nM | 32 nM | O=C(Nc1ccc2[nH]cc(C3CCN(CCOCCOCCOCCN4CCC(c5c[nH]c6ccc(NC(=O)c7ccc(F)cc7)cc56)CC4)CC3)c2c1)c1ccc(F)cc1 | 28 nM |  |
| 0.95 nM | 0.76 nM | CN1CCC(c2c[nH]c3ccc(NC(=O)CCCC(=O)Nc4ccc5[nH]cc(C6CCN(C)CC6)c5c4)cc23)CC1 | > 10000 nM |  |
| 13 nM | 38 nM | O=C(Nc1ccc2[nH]cc(C3CCN(CCCCCCCCCCN4CCC(c5c[nH]c6ccc(NC(=O)c7ccc(F)cc7)cc56)CC4)CC3)c2c1)c1ccc(F)cc1 | > 10000 nM |  |
| > 1000 nM | > 1000 nM | O=C(Nc1ccc2[nH]cc(C3CCN(CC(N4CCC(c5c[nH]c6ccc(NC(=O)c7ccc(F)cc7)cc56)CC4)C(F)(F)F)CC3)c2c1)c1ccc(F)cc1 (configuration not stated) | 24 nM |  |
| > 1000 nM | > 1000 nM | NC(=O)C(CN1CCC(c2c[nH]c3ccc(NC(=O)c4ccc(F)cc4)cc23)CC1)N1CCC(c2c[nH]c3ccc(NC(=O)c4ccc(F)cc4)cc23)CC1 (configuration not stated) | 48 nM |  |
| > 1000 nM | > 1000 nM | CCCCCCCCN1CCC(c2c[nH]c3ccc(NC(=O)c4ccc(F)cc4)cc23)CC1 | > 10000 nM |  |
| 0.95 nM | 0.79 nM | CN1CCC(c2c[nH]c3ccc(NC(=O)CCCCCCCCC(=O)Nc4ccc5[nH]cc(C6CCN(C)CC6)c5c4)cc23)CC1 | > 10000 nM |  |
|  |  | NC(=O)c1ccc2[nH]cc(C3=CCC(NCCCCCCCNC4CC=C(c5c[nH]c6ccc(C(N)=O)cc56)CC4)CC3)c2c1 (configuration not stated) |  | IC50 [6]: 0.05 nM; IC50 [7]: 1.83 nM |
| 2.3 nM | 0.58 nM | CN1CCC(c2c[nH]c3ccc(NC(=O)CCCCCCCCCCCCCC(=O)Nc4ccc5[nH]cc(C6CCN(C)CC6)c5c4)cc23)CC1 | > 10000 nM |  |
| 24 nM | 103 nM | O=C(Nc1ccc2[nH]cc(C3CCN(C/C=C/CN4CCC(c5c[nH]c6ccc(NC(=O)c7ccc(F)cc7)cc56)CC4)CC3)c2c1)c1ccc(F)cc1 | > 1000 nM |  |
|  |  | CNS(=O)(=O)Cc1ccc2[nH]cc(CCN(C)C)c2c1 | 234 nM |  |
| 1.4 nM | 0.1 nM | CN1CCC(c2c[nH]c3ccc(NC(=O)CCCCCCCCCCCC(=O)Nc4ccc5[nH]cc(C6CCN(C)CC6)c5c4)cc23)CC1 | > 10000 nM |  |
| 1.5 nM | 18 nM | O=C(Nc1ccc2[nH]cc(C3CCN(CCOCCOCCN4CCC(c5c[nH]c6ccc(NC(=O)c7ccc(F)cc7)cc56)CC4)CC3)c2c1)c1ccc(F)cc1 | 27 nM |  |

| Ki [2] | Ki [3] | Structure (SMILES) | Ki [1] | further results |
| --- | --- | --- | --- | --- |
| 1 nM | 126 nM | O=C(Nc1ccc2[nH]cc(C3CCN(CCCCCCCCCN4CCC(c5c[nH]c6ccc(NC(=O)c7ccc(F)cc7)cc56)CC4)CC3)c2c1)c1ccc(F)cc1 | > 10000 nM |  |
| 11.3 nM | 0.81 nM | CN1CCC(c2c[nH]c3ccc(NC(=O)CCCCCCCCCCCCCCC(=O)Nc4ccc5[nH]cc(C6CCN(C)CC6)c5c4)cc23)CC1 | > 10000 nM |  |
| > 1000 nM | > 1000 nM | CN(C)CCCN1CCC(c2c[nH]c3ccc(NC(=O)c4ccc(F)cc4)cc23)CC1 | 124 nM |  |
|  |  | CN1CCC(c2c[nH]c3ccc(NC(=O)c4ccc(F)cc4)cc23)CC1 | 3 nM |  |
| 79 nM | > 10000 nM | O=C(Nc1ccc2[nH]cc(C3CCN(CCCN4CCC(c5c[nH]c6ccc(NC(=O)c7ccc(F)cc7)cc56)CC4)CC3)c2c1)c1ccc(F)cc1 | > 10000 nM |  |
| 219 nM | > 10000 nM | O=C(Nc1ccc2[nH]cc(C3CCN(CCN4CCC(c5c[nH]c6ccc(NC(=O)c7ccc(F)cc7)cc56)CC4)CC3)c2c1)c1ccc(F)cc1 | > 10000 nM |  |
| 0.6 nM | 100 nM | O=C(Nc1ccc2[nH]cc(C3CCN(CCCCCCN4CCC(c5c[nH]c6ccc(NC(=O)c7ccc(F)cc7)cc56)CC4)CC3)c2c1)c1ccc(F)cc1 | > 10000 nM |  |
| 13 nM | > 10000 nM | O=C(Nc1ccc2[nH]cc(C3CCN(CCCCCCCCCCCCN4CCC(c5c[nH]c6ccc(NC(=O)c7ccc(F)cc7)cc56)CC4)CC3)c2c1)c1ccc(F)cc1 | > 10000 nM |  |
| > 1000 nM | > 1000 nM | O=C(Nc1ccc2[nH]cc(C3CCN(CCO)CC3)c2c1)c1ccc(F)cc1 | 9 nM |  |
| 151 nM | 453 nM | O=C(Nc1ccc2[nH]cc(C3CCN(Cc4cccc(CN5CCC(c6c[nH]c7ccc(NC(=O)c8ccc(F)cc8)cc67)CC5)c4)CC3)c2c1)c1ccc(F)cc1 | > 1000 nM |  |
| > 1000 nM | > 1000 nM | O=C(Nc1ccc2[nH]cc(C3CCN(CCN4CCCCC4)CC3)c2c1)c1ccc(F)cc1 | > 1000 nM |  |
| 3.4 nM | 16 nM | CN1CCC(c2c[nH]c3ccc(NC(=O)CC(=O)Nc4ccc5[nH]cc(C6CCN(C)CC6)c5c4)cc23)CC1 | > 10000 nM |  |
| 13 nM | 126 nM | O=C(Nc1ccc2[nH]cc(C3CCN(CCCCCCCCCCCN4CCC(c5c[nH]c6ccc(NC(=O)c7ccc(F)cc7)cc56)CC4)CC3)c2c1)c1ccc(F)cc1 | > 10000 nM |  |
|  |  | NCCc1c[nH]c2ccc(O)cc12 [SEROTONIN] | 35 nM |  |
| 0.9 nM | 1.3 nM | CN1CCC(c2c[nH]c3ccc(NC(=O)CCCCCCCCCC(=O)Nc4ccc5[nH]cc(C6CCN(C)CC6)c5c4)cc23)CC1 | > 10000 nM |  |
| 0.3 nM | 79 nM | O=C(Nc1ccc2[nH]cc(C3CCN(CCCCCCCN4CCC(c5c[nH]c6ccc(NC(=O)c7ccc(F)cc7)cc56)CC4)CC3)c2c1)c1ccc(F)cc1 | > 10000 nM | IC50 [8]: > 10000 nM; Activity [4]: inactive; IC50 (D(2) dopamine receptor): 700 nM; IC50 [9]: 3200 nM; IC50 [10]: > 50000 nM |

| Structure (SMILES) | Ki [2] | Ki [3] | Ki [1] | further results |
| --- | --- | --- | --- | --- |
| CN1CCC(c2c[nH]c3ccc(N)cc23)CC1 | 39.6 nM | 353 nM | > 10000 nM |  |
| O=C(Nc1ccc2[nH]cc(C3CCN(Cc4ccccc4)CC3)c2c1)c1ccc(F)cc1 | > 1000 nM | > 1000 nM | 32 nM |  |
